Measurements as given in ChEMBL document CHEMBL1141427, “Antifungal amides from Piper scutifolium and Piper hoffmanseggianum” (2007).

Columns and labels:
[1] = system: Cladosporium sphaerospermum; assay: Antifungal activity against Cladosporium sphaerospermum after 72 hrs; format: functional
Outline: (§1)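 TLC bioautography: compounds applied to TLC plates, sprayed with a fungal spore suspension in glucose and salt solution, incubated 72 h in darkness in a moistened chamber at 25 °C. Clear inhibition zones against a dark background read as the minimum amount (µg) inhibiting growth on the plate. Strains: C. cladosporioides SPC 140, C. sphaerospermum SPC 491. Nystatin and miconazole positive controls; ampicillin and chloramphenicol negative controls.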

[2] = system: Cladosporium cladosporioides; assay: Antifungal activity against Cladosporium cladosporioides after 72 hrs; format: functional; outline: as §1

Row | Compound | MIC [1] | MIC [2]
1 | CC(=O)OC(C)(C)CNC(=O)/C=C\C=C/c1ccc2c(c1)OCO2 [ISOCORCOVADINE] | 1 µg | 2.5 µg
2 | CC(=O)OC(C)(C)CNC(=O)/C=C/C=C/c1ccc2c(c1)OCO2 [CORCOVADINE] | 1 µg | 1 µg
3 | CC(C)CNC(=O)/C=C\C=C/c1ccc2c(c1)OCO2 [ISOPIPERLONGUMININE] | 0.25 µg | 0.25 µg
4 | COc1ccc(C/C=C/C=C/C(=O)NCC(C)C)cc1 [PIPEROVATINE] | 1 µg | 1 µg
5 | CC(C)CNC(=O)/C=C/C=C/c1ccc2c(c1)OCO2 [PIPERLONGUMININE] | 1 µg | 1 µg
6 | CC(C)CNC(=O)/C=C/C=C\c1ccc2c(c1)OCO2 [SCUTIFOLAMIDE A] | 5 µg | 5 µg
7 | Clc1ccc(COC(Cn2ccnc2)c2ccc(Cl)cc2Cl)c(Cl)c1 (stereo not drawn) [MICONAZOLE] | 1 µg | 1 µg
8 | NYSTATIN | 1 µg | 1 µg
9 | COc1c(OC)c(OC)c2c3c(cc4ccccc42)NC(=O)c13 [PIPEROLACTAM C] | 50 µg | 5 µg
